# Assay results as given in ChEMBL document CHEMBL4689842, “EUbOPEN Chemogenomics Library wave 1” (2021).
# Test system: U2OS
# Assay: Multiplex assay against U2OS
# Assay type: toxicity, cell-based
# Settings: human
# How it was run: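 Four dyes were applied at seeding to live cells: Hoechst33342, BioTracker Green Microtubule Cytoskeleton Dye, MitoTracker Red and Annexin V Alexa Fluor 680. Imaging after compound addition used a CQ1 microscope at 37°C and 5% CO2. CellPathfinder machine-learning gating then sorted cells into Hoechst high-intensity objects or normal cells, normal cells into healthy, pyknosed or fragmented nuclei, and pyknosed cells into mitotic or apoptotic, with tubulin, mitochondrial-mass and membrane-permeability phenotypes given as per cents of healthy-nucleus cells.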
# [1] = 12 h, 1 µM, compound concentration 1 uM, replicate 1
# [2] = 12 h, 1 µM, compound concentration 1 uM, replicate 2
# [3] = 12 h, 10 µM, compound concentration 10 uM, replicate 1
# [4] = 12 h, 10 µM, compound concentration 10 uM, replicate 2
# [5] = 24 h, 1 µM, compound concentration 1 uM, replicate 1
# [6] = 24 h, 1 µM, compound concentration 1 uM, replicate 2
# [7] = 24 h, 10 µM, compound concentration 10 uM, replicate 1
# [8] = 24 h, 10 µM, compound concentration 10 uM, replicate 2
structure (smiles),measurement,setting,value
CCOc1cc2ncc(C#N)c(Nc3ccc(OCc4cccc(F)c4)c(Cl)c3)c2cc1NC(=O)/C=C/CN(C)C [HKI-357],Population Apoptotic (%),[1],58%
same,Population Fragmented Nuclei (%),[1],5%
same,Population Healthy Nuclei (%),[1],86%
same,Population Hoechst High Intensity Objects (%),[1],1%
same,Population Membrane Permeable-Phenotype (%),[1],21%
same,Population Mitochondria Different-Phenotype (%),[1],12%
same,Population Mitotic Cells (%),[1],41%
same,Population Normal (%),[1],98%
same,Population Pyknosed Nuclei (%),[1],8%
same,Population Tubulin-Different-Phenotype (%),[1],14%
same,Total Cell Count,[1],156
same,Population Apoptotic (%),[2],25%
same,Population Fragmented Nuclei (%),[2],11%
same,Population Healthy Nuclei (%),[2],84%
same,Population Hoechst High Intensity Objects (%),[2],16%
same,Population Membrane Permeable-Phenotype (%),[2],19%
same,Population Mitochondria Different-Phenotype (%),[2],25%
same,Population Mitotic Cells (%),[2],75%
same,Population Normal (%),[2],83%
same,Population Pyknosed Nuclei (%),[2],4%
same,Population Tubulin-Different-Phenotype (%),[2],21%
same,Total Cell Count,[2],141
same,Population Apoptotic (%),[3],56%
same,Population Fragmented Nuclei (%),[3],13%
same,Population Healthy Nuclei (%),[3],69%
same,Population Hoechst High Intensity Objects (%),[3],5%
same,Population Membrane Permeable-Phenotype (%),[3],43%
same,Population Mitochondria Different-Phenotype (%),[3],33%
same,Population Mitotic Cells (%),[3],43%
same,Population Normal (%),[3],94%
same,Population Pyknosed Nuclei (%),[3],16%
same,Population Tubulin-Different-Phenotype (%),[3],95%
same,Total Cell Count,[3],210
same,Population Apoptotic (%),[4],69%
same,Population Fragmented Nuclei (%),[4],20%
same,Population Healthy Nuclei (%),[4],65%
same,Population Hoechst High Intensity Objects (%),[4],12%
same,Population Membrane Permeable-Phenotype (%),[4],31%
same,Population Mitochondria Different-Phenotype (%),[4],39%
same,Population Mitotic Cells (%),[4],30%
same,Population Normal (%),[4],87%
same,Population Pyknosed Nuclei (%),[4],13%
same,Population Tubulin-Different-Phenotype (%),[4],88%
same,Total Cell Count,[4],119
same,Population Apoptotic (%),[5],32%
same,Population Fragmented Nuclei (%),[5],7%
same,Population Healthy Nuclei (%),[5],82%
same,Population Hoechst High Intensity Objects (%),[5],2%
same,Population Membrane Permeable-Phenotype (%),[5],23%
same,Population Mitochondria Different-Phenotype (%),[5],16%
same,Population Mitotic Cells (%),[5],67%
same,Population Normal (%),[5],97%
same,Population Pyknosed Nuclei (%),[5],10%
same,Population Tubulin-Different-Phenotype (%),[5],17%
same,Total Cell Count,[5],172
same,Population Apoptotic (%),[6],45%
same,Population Fragmented Nuclei (%),[6],9%
same,Population Hoechst High Intensity Objects (%),[6],7%
same,Population Membrane Permeable-Phenotype (%),[6],10%
same,Population Mitochondria Different-Phenotype (%),[6],23%
same,Population Mitotic Cells (%),[6],54%
same,Population Normal (%),[6],92%
same,Population Pyknosed Nuclei (%),[6],8%
same,Population Tubulin-Different-Phenotype (%),[6],27%
same,Total Cell Count,[6],154
same,Population Apoptotic (%),[7],84%
same,Population Fragmented Nuclei (%),[7],8%
same,Population Healthy Nuclei (%),[7],68%
same,Population Hoechst High Intensity Objects (%),[7],4%
same,Population Membrane Permeable-Phenotype (%),[7],32%
same,Population Mitochondria Different-Phenotype (%),[7],58%
same,Population Mitotic Cells (%),[7],15%
same,Population Normal (%),[7],95%
same,Population Pyknosed Nuclei (%),[7],23%
same,Population Tubulin-Different-Phenotype (%),[7],81%
same,Total Cell Count,[7],272
same,Population Apoptotic (%),[8],86%
same,Population Healthy Nuclei (%),[8],74%
same,Population Hoechst High Intensity Objects (%),[8],12%
same,Population Membrane Permeable-Phenotype (%),[8],23%
same,Population Mitochondria Different-Phenotype (%),[8],69%
same,Population Mitotic Cells (%),[8],13%
same,Population Normal (%),[8],87%
same,Population Pyknosed Nuclei (%),[8],17%
same,Population Tubulin-Different-Phenotype (%),[8],84%
same,Total Cell Count,[8],141
